Columns and labels:
[1] = test system: EKVX; experiment: Growth inhibition of human EKVX cells assessed as cell growth at 10^-8 M incubated for 48 hrs by sulforhodamine B assay relative to control; type: functional; settings: read-out: Activity
[2] = test system: SK-MEL-5; experiment: Growth inhibition of human SK-MEL-5 cells assessed as cell growth at 10^-6 M incubated for 48 hrs by sulforhodamine B assay relative to control; type: functional; settings: SK-MEL-5, 48 h, read-out: Activity
[3] = test system: K562; experiment: Growth inhibition of human K562 cells assessed as cell growth at 10^-4 M incubated for 48 hrs by sulforhodamine B assay relative to control; type: functional; settings: K562, 48 h, read-out: Activity
[4] = test system: RXF 393; experiment: Growth inhibition of human RXF393 cells assessed as cell growth at 10^-8 M incubated for 48 hrs by sulforhodamine B assay relative to control; type: functional; settings: RXF 393, 48 h, read-out: Activity
[5] = test system: A498; experiment: Growth inhibition of human A498 cells assessed as cell growth at 10^-6 M incubated for 48 hrs by sulforhodamine B assay relative to control; type: functional; settings: A498, 48 h, read-out: Activity
[6] = test system: SR; experiment: Growth inhibition of human SR cells assessed as cell growth at 10^-7 M incubated for 48 hrs by sulforhodamine B assay relative to control; type: functional; settings: read-out: Activity
[7] = test system: SF-295; experiment: Growth inhibition of human SF295 cells assessed as cell growth at 10^-6 M incubated for 48 hrs by sulforhodamine B assay relative to control; type: functional; settings: SF-295, 48 h, read-out: Activity
[8] = test system: HL-60(TB); experiment: Growth inhibition of human HL-60(TB) cells assessed as cell growth at 10^-5 M incubated for 48 hrs by sulforhodamine B assay relative to control; type: functional; settings: HL-60, 48 h, read-out: Activity
[9] = test system: NCI/ADR-RES; experiment: Growth inhibition of human NCI/ADR-RES cells assessed as cell growth at 10^-5 M incubated for 48 hrs by sulforhodamine B assay relative to control; type: functional; settings: read-out: Activity
[10] = test system: Malme-3M; experiment: Cytotoxicity against human MALME-3M cells after 48 hrs by SRB assay; type: functional
[11] = test system: SK-OV-3; experiment: Growth inhibition of human SKOV3 cells assessed as cell growth at 10^-8 M incubated for 48 hrs by sulforhodamine B assay relative to control; type: functional; settings: SK-OV-3, 48 h, read-out: Activity
[12] = test system: OVCAR-5; experiment: Growth inhibition of human OVCAR5 cells assessed as cell growth at 10^-5 M incubated for 48 hrs by sulforhodamine B assay relative to control; type: functional; settings: OVCAR-5, 48 h, read-out: Activity
[13] = test system: K562; experiment: Growth inhibition of human K562 cells assessed as cell growth at 10^-6 M incubated for 48 hrs by sulforhodamine B assay relative to control; type: functional; settings: K562, 48 h, read-out: Activity
[14] = test system: UACC-257; experiment: Growth inhibition of human UACC257 cells assessed as cell growth at 10^-5 M incubated for 48 hrs by sulforhodamine B assay relative to control; type: functional; settings: UACC-257, 48 h, read-out: Activity
[15] = test system: HCT-116; experiment: Growth inhibition of human HCT116 cells assessed as cell growth at 10^-8 M incubated for 48 hrs by sulforhodamine B assay relative to control; type: functional; settings: HCT-116, 48 h, read-out: Activity
[16] = test system: SNB-75; experiment: Growth inhibition of human SNB75 cells assessed as cell growth at 10^-7 M incubated for 48 hrs by sulforhodamine B assay relative to control; type: functional; settings: SNB-75, 48 h, read-out: Activity
[17] = test system: HCT-116; experiment: Growth inhibition of human HCT116 cells assessed as cell growth at 10^-6 M incubated for 48 hrs by sulforhodamine B assay relative to control; type: functional; settings: HCT-116, 48 h, read-out: Activity
[18] = test system: PC-3; experiment: Growth inhibition of human PC3 cells assessed as cell growth at 10^-8 M incubated for 48 hrs by sulforhodamine B assay relative to control; type: functional; settings: PC-3, 48 h, read-out: Activity
[19] = test system: HCT-15; experiment: Growth inhibition of human HCT15 cells assessed as cell growth at 10^-7 M incubated for 48 hrs by sulforhodamine B assay relative to control; type: functional; settings: HCT-15, 48 h, read-out: Activity
[20] = test system: COLO 205; experiment: Cytotoxicity against human COLO205 cells after 48 hrs by SRB assay; type: functional; settings: COLO 205, 48 h
[21] = test system: M14; experiment: Growth inhibition of human M14 cells assessed as cell growth at 10^-7 M incubated for 48 hrs by sulforhodamine B assay relative to control; type: functional; settings: M14, 48 h, read-out: Activity
[22] = test system: A498; experiment: Cytotoxicity against human A498 cells after 48 hrs by SRB assay; type: functional; settings: A498, 48 h
[23] = test system: SNB-19; experiment: Growth inhibition of human SNB19 cells assessed as cell growth at 10^-8 M incubated for 48 hrs by sulforhodamine B assay relative to control; type: functional; settings: SNB-19, 48 h, read-out: Activity
[24] = test system: ACHN; experiment: Growth inhibition of human ACHN cells assessed as cell growth at 10^-7 M incubated for 48 hrs by sulforhodamine B assay relative to control; type: functional; settings: read-out: Activity
[25] = test system: SK-MEL-2; experiment: Cytotoxicity against human SK-MEL-2 cells after 48 hrs by SRB assay; type: functional; settings: SK-MEL-2, 48 h
[26] = test system: M14; experiment: Cytotoxicity against human M14 cells after 48 hrs by SRB assay; type: functional; settings: M14, 48 h
[27] = test system: CCRF-CEM; experiment: Growth inhibition of human CCRF-CEM cells assessed as cell growth at 10^-4 M incubated for 48 hrs by sulforhodamine B assay relative to control; type: functional; settings: read-out: Activity
[28] = test system: HMEC-1; experiment: Antiproliferative activity against HMEC1 cells after 4 days by Coulter counter method; type: cell-based; settings: Homo sapiens, HMEC-1, 96 h
Method in brief: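 Primary HUVEC, primary HMVEC-d and the HMEC-1 line seeded at 20,000 cells/well in gelatin-coated plates in EC growth medium (EGM2). After overnight incubation, 5-fold compound dilutions added. Cells proliferated four days with compound, then trypsinized and counted by Coulter counter to derive IC₅₀.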

[29] = test system: MCF7; experiment: Growth inhibition of human MCF7 cells assessed as cell growth at 10^-5 M incubated for 48 hrs by sulforhodamine B assay relative to control; type: functional; settings: MCF7, 48 h, read-out: Activity
[30] = test system: UACC-257; experiment: Growth inhibition of human UACC257 cells assessed as cell growth at 10^-6 M incubated for 48 hrs by sulforhodamine B assay relative to control; type: functional; settings: UACC-257, 48 h, read-out: Activity
[31] = test system: L1210; experiment: Antiproliferative activity against mouse L1210 cells after 48 hrs by Coulter counter method; type: functional, cell-based; settings: L1210, 48 h
Method in brief: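 Cell count assay in 96-well microtiter plates; (5–7.5) × 10⁴ tumor cells per well plus test compound. Cells proliferated at 37 °C in humidified CO₂-controlled atmosphere, 48 h for murine leukemia L1210, 72 h for human lymphocytic CEM and cervix carcinoma HeLa. Counted by Coulter counter; IC₅₀ is the concentration that inhibits proliferation by 50%.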

[32] = read-out: pLC50 (the source's name) (converted)

`C#C[C@@]1(O)[C@@H](CO)O[C@@H](n2ccc3c(N)ncnc32)[C@@H]1O` gave a growth at 0.01 µM [1] of 87%, a growth at 1 µM [2] of 85% and a growth at 100 µM [3] of 2%. For the same compound, the growth at 0.01 µM [4] was 99%, the growth at 1 µM [5] was 80% and the growth at 0.1 µM [6] was 96%. It also gave a growth at 1 µM [7] of 74%, a growth at 10 µM [8] of -24% and a growth at 10 µM [9] of -7%. The GI50 ([10]; read-out: GI50) was 1.68 µM, the TGI ([10]; read-out: TGI) was 5.55 µM and the GI50 ([10]; read-out: pGI50 (converted)) was 1.66 µM. For the same compound, the CC50 [10, 32] was 30.9 µM, the TGI ([10]; read-out: pTGI (converted)) was 5.5 µM and the growth at 0.01 µM [11] was 94%. It also gave a growth at 10 µM [12] of -8%, a growth at 1 µM [13] of 46% and a growth at 10 µM [14] of -16%. It also gave a growth at 0.01 µM [15] of 91%, a growth at 0.1 µM [16] of 95% and a growth at 1 µM [17] of 38%. For the same compound, the growth at 0.01 µM [18] was 97%, the growth at 0.1 µM [19] was 93% and the TGI ([20]; read-out: TGI) was 2.67 µM. The GI50 ([20]; read-out: pGI50 (converted)) was 0.676 µM, the CC50 [20, 32] was 8.91 µM and the TGI ([20]; read-out: pTGI (converted)) was 2.69 µM. The growth at 0.1 µM [21] was 99%, the TGI ([22]; read-out: TGI) was 3.74 µM and the GI50 ([22]; read-out: pGI50 (converted)) was 1.66 µM. It also gave a TGI ([22]; read-out: pTGI (converted)) of 3.72 µM, a growth at 0.01 µM [23] of 99% and a growth at 0.1 µM [24] of 101%. The CC50 ([25]; read-out: LC50 (the source's name)) was > 100 µM, the TGI ([25]; read-out: TGI) was 6.32 µM and the GI50 ([25]; read-out: pGI50 (converted)) was 1.38 µM. It also gave a TGI ([25]; read-out: pTGI (converted)) of 6.31 µM, a TGI ([26]; read-out: TGI) of 3 µM and a GI50 ([26]; read-out: pGI50 (converted)) of 1.41 µM. It also gave a CC50 [26, 32] of 6.31 µM, a TGI ([26]; read-out: pTGI (converted)) of 3.02 µM and a growth at 100 µM [27] of 9%. For the same compound, the IC50 [28] was 0.061 µM, the growth at 10 µM [29] was -4% and the growth at 1 µM [30] was 88%. It also gave an IC50 [31] of 0.38 µM.
